Measurements published in ChEMBL document CHEMBL1126822, “7 alpha-Methyl- and 11 beta-ethoxy-substitution of [125I]-16 alpha-iodoestradiol: effect on estrogen receptor-mediated target tissue uptake” (J Med Chem, 1993).

How the values were obtained:
[1] = tested on: Rattus norvegicus; assay: Tissue uptake (fat) of [125I]- after administration of [125I]-labeled compound to immature female rats (n=3) in the absence of 60 microg coinjected estradiol after 24 hours; assay type: ADME, organism-based; settings: in vivo
How it was run: (§1)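 Immature female Fischer rats, 24 days old, 55-60 g, unanesthetized in retention cages, given HPLC-purified 125I-labeled steroid (3 μCi, 111 kBq) via lateral tail vein in 200 μL of 9% ethanol-saline with 1% Tween-80. The blocking group was coinjected with 60 μg unlabeled estradiol and sampled at 1 h. Animals were killed under ether at 0.5-24 h. Tissues were KCl-washed, blotted, weighed and gamma-counted. Results are % ID/g, with variation as small-sample-corrected %CV.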

[2] = tested on: Rattus norvegicus; assay: Tissue uptake (fat) of [125I]- after administration of [125I]-labeled compound to immature female rats (n=3) in the presence of 60 microg coinjected estradiol after 1 hour; assay type: ADME, organism-based; settings: in vivo; how it was run: as §1
[3] = tested on: Rattus norvegicus; assay: Tissue uptake (kidneys) of [125I]- after administration of [125I]-labeled compound to immature female rats (n=3) in the absence of 60 microg coinjected estradiol after 0.5 hours; assay type: ADME, organism-based, Kidney; settings: in vivo; how it was run: as §1
[4] = tested on: Rattus norvegicus; assay: Tissue uptake (kidneys) of [125I]- after administration of [125I]-labeled compound to immature female rats (n=3) in the absence of 60 microg coinjected estradiol after 24 hours; assay type: ADME, organism-based, Kidney; settings: in vivo; how it was run: as §1
[5] = tested on: Rattus norvegicus; assay: Tissue uptake (kidneys) of [125I]- after administration of [125I]-labeled compound to immature female rats (n=3) in the presence of 60 microg coinjected estradiol after 1 hour; assay type: ADME, organism-based, Kidney; settings: in vivo; how it was run: as §1
[6] = tested on: Rattus norvegicus; assay: Tissue uptake (liver) of [125I]- after administration of [125I]-labeled compound to immature female rats (n=3) in the absence of 60 microg coinjected estradiol after 0.5 hours; assay type: ADME, organism-based; settings: in vivo; how it was run: as §1
[7] = tested on: Rattus norvegicus; assay: Tissue uptake (liver) of [125I]- after administration of [125I]-labeled compound to immature female rats (n=3) in the absence of 60 microg coinjected estradiol after 24 hours; assay type: ADME, organism-based; settings: in vivo; how it was run: as §1
[8] = tested on: Rattus norvegicus; assay: Tissue uptake (lungs) of [125I]- after administration of [125I]-labeled compound to immature female rats (n=3) in the absence of 60 microg coinjected estradiol after 0.5 hours; assay type: ADME, organism-based; settings: in vivo; how it was run: as §1
[9] = tested on: Rattus norvegicus; assay: Tissue uptake (lungs) of [125I]- after administration of [125I]-labeled compound to immature female rats (n=3) in the absence of 60 microg coinjected estradiol after 24 hours; assay type: ADME, organism-based; settings: in vivo; how it was run: as §1
[10] = tested on: Rattus norvegicus; assay: Tissue uptake (lungs) of [125I]- after administration of [125I]-labeled compound to immature female rats (n=3) in the presence of 60 microg coinjected estradiol after 1 hour; assay type: ADME, organism-based; settings: in vivo; how it was run: as §1
[11] = tested on: Rattus norvegicus; assay: Tissue uptake (lungs) of [125I]- after administration of [125I]-labeled compound to immature female rats (n=4) in the absence of 60 microg coinjected estradiol after 5 hours; assay type: ADME, organism-based; settings: in vivo; how it was run: as §1
[12] = tested on: Rattus norvegicus; assay: Tissue uptake (thyroid) of [125I]- after administration of [125I]-labeled compound to immature female rats (n=3) in the absence of 60 microg coinjected estradiol after 0.5 hours; assay type: ADME, organism-based, Thyroid gland; settings: in vivo
How it was run: (§2)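 Immature female Fischer rats, 24 days old, 55-60 g, unanesthetized in retention cages, got HPLC-purified n.c.a. 125I-labeled steroid (3 μCi, 111 kBq) by lateral tail vein. Dose was given in 200 μL saline with 9% ethanol and 1% Tween-80. Deep ether anesthesia, axillary artery cut; tissues KCl-washed, blotted, weighed, gamma-counted as % ID/g; variation as small-sample-corrected %CV.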

[13] = tested on: Rattus norvegicus; assay: Tissue uptake (spleen) of [125I]- after administration of [125I]-labeled compound to immature female rats (n=5) in the absence of 60 microg coinjected estradiol after 1 hour; assay type: ADME, organism-based; settings: in vivo; how it was run: as §2
[14] = tested on: Rattus norvegicus; assay: Tissue uptake (uterus) of [125I]- after administration of [125I]-labeled compound to immature female rats (n=4) in the absence of 60 microg coinjected estradiol after 5 hours; assay type: ADME, organism-based; settings: in vivo; how it was run: as §2
[15] = tested on: Rattus norvegicus; assay: Tissue uptake (blood) of [125I]- after administration of [125I]-labeled compound to immature female rats (n=5) in the absence of 60 microg coinjected estradiol after 1 hour; assay type: ADME, organism-based; settings: in vivo; how it was run: as §1
[16] = tested on: Rattus norvegicus; assay: Tissue uptake (brain) of [125I]- after administration of [125I]-labeled compound to immature female rats (n=3) in the absence of 60 microg coinjected estradiol after 0.5 hours; assay type: ADME, organism-based; settings: in vivo; how it was run: as §1
[17] = tested on: Rattus norvegicus; assay: Tissue uptake (brain) of [125I]- after administration of [125I]-labeled compound to immature female rats (n=3) in the absence of 60 microg coinjected estradiol after 24 hours; assay type: ADME, organism-based; settings: in vivo; how it was run: as §1
[18] = tested on: Rattus norvegicus; assay: Tissue uptake (brain) of [125I]- after administration of [125I]-labeled compound to immature female rats (n=4) in the absence of 60 microg coinjected estradiol after 5 hours; assay type: ADME, organism-based; settings: in vivo; how it was run: as §1
[19] = tested on: Rattus norvegicus; assay: Tissue uptake (thyroid) of [125I]- after administration of [125I]-labeled compound to immature female rats (n=4) in the absence of 60 microg coinjected estradiol after 2 hours; assay type: ADME, organism-based, Thyroid gland; settings: in vivo; how it was run: as §2
[20] = tested on: Rattus norvegicus; assay: Tissue uptake (uterus) of [125I]- after administration of [125I]-labeled compound to immature female rats (n=3) in the absence of 60 microg coinjected estradiol after 0.5 hours; assay type: ADME, organism-based; settings: in vivo; how it was run: as §2
[21] = tested on: Rattus norvegicus; assay: Tissue uptake (uterus) of [125I]- after administration of [125I]-labeled compound to immature female rats (n=3) in the absence of 60 microg coinjected estradiol. (24 hours after injection) (% coefficient of variation); assay type: ADME, organism-based; settings: in vivo; how it was run: as §2
[22] = tested on: Rattus norvegicus; assay: Tissue uptake (uterus) of [125I]- after administration of [125I]-labeled compound to immature female rats (n=3) in the presence of 60 microg coinjected estradiol after 1 hour; assay type: ADME, organism-based; settings: in vivo; how it was run: as §2
[23] = tested on: Rattus norvegicus; assay: Tissue uptake (uterus) of [125I]- after administration of [125I]-labeled compound to immature female rats (n=4) in the absence of 60 microg coinjected estradiol after 2 hours; assay type: ADME, organism-based; settings: in vivo; how it was run: as §2
[24] = target: Estrogen receptor (Mus musculus) (UniProt O08537+P19785); assay: Binding affinity at murine estrogen receptor by [3H]estradiol displacement.; assay type: protein assay
How it was run: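 Competitive binding in murine uterine cytoplasmic extracts, incubated 18 h at 0-4 °C with 20 nM [3H]estradiol, with or without competing steroids from 2 nM to 20 μM. RBA = 100 × ratio of competitor to unlabeled estradiol concentration giving 50% competition of specific [3H]estradiol binding. Mean of three experiments with SD.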

[25] = tested on: Rattus norvegicus; assay: Tissue uptake (kidneys) of [125I]- after administration of [125I]-labeled compound to immature female rats (n=4) in the absence of 60 microg coinjected estradiol after 5 hours; assay type: ADME, organism-based, Kidney; settings: in vivo; how it was run: as §1
[26] = tested on: Rattus norvegicus; assay: Tissue uptake (plasma) of [125I]- after administration of [125I]-labeled compound to immature female rats (n=5) in the absence of 60 microg coinjected estradiol after 1 hour; assay type: ADME, organism-based; settings: in vivo; how it was run: as §2
[27] = tested on: Rattus norvegicus; assay: Tissue uptake (plasma) of [125I]- after administration of [125I]-labeled compound to immature female rats (n=3) in the absence of 60 microg coinjected estradiol after 24 hours; assay type: ADME, organism-based; settings: in vivo; how it was run: as §1
[28] = tested on: Rattus norvegicus; assay: Tissue uptake (uterus) of [125I]- after administration of [125I]-labeled compound to immature female rats (n=3) in the absence of 60 microg coinjected estradiol after 24 hours; assay type: ADME, organism-based; settings: in vivo; how it was run: as §2
[29] = tested on: Rattus norvegicus; assay: Tissue uptake (uterus) of [125I]- after administration of [125I]-labeled compound to immature female rats (n=3) in the absence of 60 microg coinjected estradiol. (0.5 hours after injection) (% coefficient of variation); assay type: ADME, organism-based; settings: in vivo; how it was run: as §2

Chain of Estrogen receptor (Mus musculus) (O08537 whole entry, looked up): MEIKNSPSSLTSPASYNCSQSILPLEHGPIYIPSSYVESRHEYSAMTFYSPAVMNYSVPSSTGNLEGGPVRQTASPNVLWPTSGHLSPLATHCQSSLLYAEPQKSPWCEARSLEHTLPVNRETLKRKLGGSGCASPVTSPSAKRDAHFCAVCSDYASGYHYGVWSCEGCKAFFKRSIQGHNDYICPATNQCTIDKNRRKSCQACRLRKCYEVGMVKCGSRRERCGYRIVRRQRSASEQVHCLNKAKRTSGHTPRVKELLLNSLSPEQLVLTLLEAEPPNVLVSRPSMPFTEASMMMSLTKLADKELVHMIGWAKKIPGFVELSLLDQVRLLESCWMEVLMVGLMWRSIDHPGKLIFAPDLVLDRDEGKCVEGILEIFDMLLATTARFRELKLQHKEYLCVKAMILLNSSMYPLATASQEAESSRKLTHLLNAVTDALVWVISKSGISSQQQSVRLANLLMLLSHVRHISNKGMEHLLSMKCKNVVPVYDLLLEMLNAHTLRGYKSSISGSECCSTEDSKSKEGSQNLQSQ
Chain of Estrogen receptor (Mus musculus) (P19785 whole entry, looked up): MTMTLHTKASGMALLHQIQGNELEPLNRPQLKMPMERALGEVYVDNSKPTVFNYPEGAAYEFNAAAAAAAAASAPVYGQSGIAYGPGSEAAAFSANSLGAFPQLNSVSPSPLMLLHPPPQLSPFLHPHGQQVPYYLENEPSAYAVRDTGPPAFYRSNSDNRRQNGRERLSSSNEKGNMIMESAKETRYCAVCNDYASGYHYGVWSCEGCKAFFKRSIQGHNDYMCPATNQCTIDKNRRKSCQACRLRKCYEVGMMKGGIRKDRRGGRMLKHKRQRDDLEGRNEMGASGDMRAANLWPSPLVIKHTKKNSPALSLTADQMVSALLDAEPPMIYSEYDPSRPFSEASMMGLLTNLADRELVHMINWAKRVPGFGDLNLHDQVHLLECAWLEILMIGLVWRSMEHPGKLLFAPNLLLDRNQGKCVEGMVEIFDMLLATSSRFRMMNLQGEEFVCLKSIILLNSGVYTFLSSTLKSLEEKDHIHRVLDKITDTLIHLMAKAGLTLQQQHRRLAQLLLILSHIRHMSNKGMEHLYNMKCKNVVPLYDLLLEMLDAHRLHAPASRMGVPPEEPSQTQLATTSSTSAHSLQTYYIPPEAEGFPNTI

Structure (SMILES)	ID/g [1] [%]	ID/g [2] [%]	ID/g [3] [%]	ID/g [4] [%]	ID/g [5] [%]	ID/g [6] [%]	ID/g [7] [%]	ID/g [8] [%]	ID/g [9] [%]	ID/g [10] [%]	ID/g [11] [%]	ID/g [12] [%]	ID/g [13] [%]	ID/g [14] [%]	ID/g [15] [%]	ID/g [19] [%]	ID/g [22] [%]	ID/g [23] [%]	relative binding affinity (RBA) [24]	further results
CCO[C@H]1C[C@]2(C)[C@@H](O)[C@H](I)C[C@H]2[C@@H]2CCc3cc(O)ccc3[C@H]21	0.15	1.63	2.26	0.24	1.61	5.91	0.96	1.72	0.23	1.18	0.76	105.65	1.49	7.76	1.01	218.87	0.72	13.08	16.5	ID/g [16]: 0.68%; ID/g [17]: 0.04%; ID/g [18]: 0.14%; ID/g [20]: 7.85%; ID/g [21]: 1.64%
C[C@@H]1Cc2cc(O)ccc2[C@H]2CC[C@]3(C)[C@@H](O)[C@H](I)C[C@H]3[C@H]12	0.03	1.64	1.3	0.3	0.51	1.94	0.13	0.82	0.03	0.43	0.19	40.33	0.43	3.86	0.38	66.19	0.34	6.35	55.2	ID/g [25]: 0.25%; ID/g [26]: 0.58%; ID/g [27]: 0.04%; ID/g [28]: 1.64%; ID/g [29]: 4.32%
